Converted amounts (≈) assume the structure as drawn.
Key:
[1] = Cytotoxicity against African green monkey Vero cells measured by MTT assay; format: toxicity, cell-based; conditions: African green monkey (Chlorocebus sabaeus)
Procedure, shortened: (§1)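 Vero, HepG2 and mouse J774A.1 cells grown in RPMI 1640 with 10% FBS. MTT read-out in 96-well format.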

[2] = Selectivity index, Ratio of IC50 for Vero cells over MIC for Mycobacterium tuberculosis H37Rv; format: toxicity; conditions: monkey
[3] = test system: Mycobacterium tuberculosis; assay: Antimycobacterial activity against Mycobacterium tuberculosis H37Rv measured by MABA assay; format: functional
Procedure, shortened: (§2)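 Microplate Alamar Blue assay against replicating M. tuberculosis H37Rv or clinical isolates. MIC is the lowest concentration giving ≥90% reduction in fluorescence relative to the mean of replicate bacterium-only controls.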

[4] = Metabolic stability in mouse hepatocytes assessed as half-life at 1 uM measured by LC-MS/MS analysis; format: ADME, cell-based, Hepatocyte
Procedure, shortened: (§3)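 Compound at 1 µM with hepatocytes at 1 million cells/mL final; human hepatocytes are mixed donor, mouse are male. Incubated at 37 °C in CO2 at ~100 rpm. Sampled at 0, 15, 30, 60, 90 and 120 min, quenched in ice-cold ACN/MeOH with internal standard. Parent remaining measured by LC-MS/MS.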

[5] = Metabolic stability in human hepatocytes assessed as compound remaining at 1 uM measured by LC-MS/MS analysis; format: ADME, cell-based, Hepatocyte; conditions: read-out: Stability; procedure, shortened: as §3
[6] = Cytotoxicity against human HepG2 cells measured by MTT assay; format: toxicity, cell-based; procedure, shortened: as §1
[7] = Cytotoxicity against mouse J774.A1 cells measured by MTT assay; format: toxicity, cell-based; procedure, shortened: as §1
[8] = test system: Mycobacterium tuberculosis; assay: Antimycobacterial activity against Mycobacterium tuberculosis 14862 clinical isolate measured by MABA assay; format: functional; procedure, shortened: as §2
[9] = test system: Mycobacterium tuberculosis; assay: Antimycobacterial activity against Mycobacterium tuberculosis 13946 clinical isolate measured by MABA assay; format: functional; procedure, shortened: as §2
[10] = Metabolic stability in human hepatocytes assessed as half-life at 1 uM measured by LC-MS/MS analysis; format: ADME, cell-based, Hepatocyte; procedure, shortened: as §3
[11] = Metabolic stability in mouse hepatocytes assessed as compound remaining at 1 uM measured by LC-MS/MS analysis; format: ADME, cell-based, Hepatocyte; conditions: read-out: Stability; procedure, shortened: as §3
J774.A1 = assay: Antimycobacterial activity against Mycobacterium tuberculosis H37Rv infected in mouse J774.A1 cells assessed as change in log10 CFU at 5 ug/ml; format: functional; conditions: dose 5 µg/ml
Procedure, shortened: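 Mouse J774A.1 macrophages infected with M. tuberculosis H37Rv, test compound at final 10 or 5 µg/mL. Read-out is intracellular log10 CFU; Δlog10 CFU = untreated minus treated. Triplicates in at least three separate experiments.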

[12] = biological target: T1, Decaprenylphosphoryl-beta-D-ribose oxidase (Mycobacterium tuberculosis (strain ATCC 25618 / H37Rv), UniProt P9WJF1); assay: Inhibition of recombinant Mycobacterium tuberculosis DprE1 measured by resazurin dye based assay
T1 sequence (P9WJF1 whole entry): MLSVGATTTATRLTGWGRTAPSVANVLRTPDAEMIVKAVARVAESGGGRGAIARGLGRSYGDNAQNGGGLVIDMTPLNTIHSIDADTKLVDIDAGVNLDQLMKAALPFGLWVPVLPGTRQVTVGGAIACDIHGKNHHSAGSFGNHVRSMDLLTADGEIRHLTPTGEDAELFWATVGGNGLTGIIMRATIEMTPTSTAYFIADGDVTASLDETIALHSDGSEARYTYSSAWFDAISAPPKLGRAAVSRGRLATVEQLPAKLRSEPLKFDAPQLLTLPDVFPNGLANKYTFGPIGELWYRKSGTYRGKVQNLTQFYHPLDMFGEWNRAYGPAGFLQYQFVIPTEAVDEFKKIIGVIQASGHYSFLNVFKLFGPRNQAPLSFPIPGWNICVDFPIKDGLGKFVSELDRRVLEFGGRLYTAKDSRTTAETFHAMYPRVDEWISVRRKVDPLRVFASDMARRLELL
Procedure, shortened: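 Resazurin-coupled fluorescence assay at 30 °C. Buffer: 50 mM HEPES pH 7.5, 100 mM NaCl, 1.5% DMSO, 100 µM Tween-20, 50 µM resazurin, 2 µM FAD. DprE1 at 1 µM with 1 mM FPR across inhibitor concentrations. Resorufin read at ex 530/em 595 nm. IC50 from initial velocities plotted against inhibitor concentration.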

[13] = biological target: Voltage-gated inwardly rectifying potassium channel KCNH2 (Homo sapiens, UniProt Q12809); assay: Inhibition of hERG; format: toxicity
Procedure, shortened: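 Electrophysiological recording of hERG current at 30, 10, 3.0, 1.0 and 0.3 µM, run in duplicate for IC50.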

Chain of Voltage-gated inwardly rectifying potassium channel KCNH2 (Q12809 whole entry): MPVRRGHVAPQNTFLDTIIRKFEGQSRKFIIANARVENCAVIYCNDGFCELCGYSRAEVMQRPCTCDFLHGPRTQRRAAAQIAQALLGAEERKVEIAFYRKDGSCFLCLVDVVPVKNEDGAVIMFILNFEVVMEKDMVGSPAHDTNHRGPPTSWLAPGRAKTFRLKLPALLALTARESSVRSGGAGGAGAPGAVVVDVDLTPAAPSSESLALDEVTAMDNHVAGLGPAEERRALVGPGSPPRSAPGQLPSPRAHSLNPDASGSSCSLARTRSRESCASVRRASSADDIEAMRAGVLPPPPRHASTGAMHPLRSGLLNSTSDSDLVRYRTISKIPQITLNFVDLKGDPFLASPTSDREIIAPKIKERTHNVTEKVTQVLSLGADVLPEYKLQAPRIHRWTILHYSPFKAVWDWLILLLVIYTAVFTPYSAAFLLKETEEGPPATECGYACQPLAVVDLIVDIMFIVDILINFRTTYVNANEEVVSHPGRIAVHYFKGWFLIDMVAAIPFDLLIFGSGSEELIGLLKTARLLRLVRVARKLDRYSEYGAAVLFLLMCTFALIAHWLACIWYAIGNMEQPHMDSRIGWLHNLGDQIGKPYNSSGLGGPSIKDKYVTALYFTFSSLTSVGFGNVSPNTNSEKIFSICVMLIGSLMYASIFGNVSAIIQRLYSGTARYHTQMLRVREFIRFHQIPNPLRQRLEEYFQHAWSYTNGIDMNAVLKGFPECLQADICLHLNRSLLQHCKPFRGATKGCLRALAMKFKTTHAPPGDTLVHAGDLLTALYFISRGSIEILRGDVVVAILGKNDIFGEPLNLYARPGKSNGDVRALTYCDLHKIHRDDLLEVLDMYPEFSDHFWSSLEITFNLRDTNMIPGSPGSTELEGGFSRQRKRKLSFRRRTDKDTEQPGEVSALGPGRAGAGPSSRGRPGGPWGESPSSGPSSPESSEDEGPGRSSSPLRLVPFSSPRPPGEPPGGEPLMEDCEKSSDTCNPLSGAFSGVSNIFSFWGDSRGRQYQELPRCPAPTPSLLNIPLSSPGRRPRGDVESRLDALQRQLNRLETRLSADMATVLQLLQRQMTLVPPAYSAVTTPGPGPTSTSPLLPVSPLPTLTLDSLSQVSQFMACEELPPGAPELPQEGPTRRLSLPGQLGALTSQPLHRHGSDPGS

Q: For COC(=O)NC(=O)c1ccsc1NC(=O)c1ccc(S(=O)(=O)N2CCCCCC2)cc1, which IC50 [1] is on record?
A: 9.13 µg/mL (≈ 19.6 µM)

Q: And the selectivity ratio [2]?
A: 42

Q: And the MIC [3]?
A: 0.22 µg/mL (≈ 0.473 µM)

Q: Which IC50 [1] does the source give for COC(=O)NC(=O)c1ccsc1NC(=O)c1ccc(S(=O)(=O)N(C)C)cc1 here?
A: 16.2 µg/mL (≈ 39.3 µM)

Q: And the selectivity ratio [2]?
A: 14

Q: What about the MIC [3] of the same molecule?
A: 1.19 µg/mL (≈ 2.89 µM)

Q: For CCOC(=O)NC(=O)c1ccsc1NC(=O)c1ccc(S(=O)(=O)Nc2ccc([N+](=O)[O-])cc2)cc1, which MIC [3] is on record?
A: 3.61 µg/mL (≈ 6.96 µM)

Q: For CCCCNS(=O)(=O)c1ccc(C(=O)Nc2sccc2C(=O)NC(=O)OC)cc1, which IC50 [1] is on record?
A: 29.5 µg/mL (≈ 67.1 µM)

Q: And the selectivity ratio [2]?
A: 105

Q: What about the MIC [3] of the same molecule?
A: 0.28 µg/mL (≈ 0.637 µM)

Q: What does the source list for CCOC(=O)NC(=O)c1ccsc1NC(=O)c1ccc(S(=O)(=O)N2CCCCC2)cc1?
A: half-life at 1 µM [4]: 50.6 min; remaining at 1 µM [5]: 49.8%; IC50 [1]: 18.6 µg/mL (≈ 39.9 µM); IC50 [6]: 38.8 µg/mL (≈ 83.3 µM); IC50 [7]: 34.3 µg/mL (≈ 73.7 µM); MIC [8]: < 0.016 µg/mL; MIC [9]: < 0.016 µg/mL; half-life at 1 µM [10]: 29.9 min; remaining at 1 µM [11]: 66.3%; selectivity ratio [2]: 619; MIC [3]: 0.03 µg/mL (≈ 0.0644 µM)

Q: Which results are given for COC(=O)NC(=O)c1ccsc1NC(=O)c1ccc(C(=O)N2CCCCC2)cc1?
A: IC50 [1]: > 64 µg/mL; selectivity ratio [2]: > 337; MIC [3]: 0.19 µg/mL (≈ 0.457 µM)

Q: What does the source list for CCOC(=O)NC(=O)c1ccsc1NC(=O)c1ccc(S(=O)(=O)N2CCC(OC)CC2)cc1?
A: IC50 [1]: 21 µg/mL (≈ 42.4 µM); selectivity ratio [2]: 701; MIC [3]: 0.03 µg/mL (≈ 0.0605 µM)

Q: Which MIC [3] does the source give for O=C(NC(=O)c1ccsc1NC(=O)c1ccc(S(=O)(=O)N2CCCCC2)cc1)OCC(F)(F)F here?
A: 29.7 µg/mL (≈ 57.2 µM)

Q: With COC(=O)NC(=O)c1ccsc1NC(=O)c1ccc(S(=O)(=O)N2CCC(=O)CC2)cc1 as the molecule, how does the MIC [3] read?
A: 3.52 µg/mL (≈ 7.56 µM)

Q: Which MIC [3] does the source give for CCOC(=O)NC(=O)c1ccsc1NC(=O)c1ccc(S(=O)(=O)Nc2ccc(OC)cc2)cc1 here?
A: 3.64 µg/mL (≈ 7.23 µM)

Q: Which IC50 [1] does the source give for CC(C)OC(=O)NC(=O)c1ccsc1NC(=O)c1ccc(S(=O)(=O)N2CCOCC2)cc1 here?
A: 13.1 µg/mL (≈ 27.3 µM)

Q: And the selectivity ratio [2]?
A: 29

Q: What about the MIC [3] of the same molecule?
A: 0.45 µg/mL (≈ 0.934 µM)

Q: Which results are given for CCCOC(=O)NC(=O)c1ccsc1NC(=O)c1ccc(S(=O)(=O)N2CCCCC2)cc1?
A: IC50 [1]: 56.6 µg/mL (≈ 118 µM); selectivity ratio [2]: 1110; MIC [3]: 0.051 µg/mL (≈ 0.106 µM)

Q: With COC(=O)NC(=O)c1ccsc1NC(=O)c1ccc(S(=O)(=O)N2CCC2)cc1 as the molecule, how does the IC50 [1] read?
A: 17.5 µg/mL (≈ 41.3 µM)

Q: And the selectivity ratio [2]?
A: 134

Q: What about the MIC [3] of the same molecule?
A: 0.13 µg/mL (≈ 0.307 µM)

Q: For O=C(Nc1sccc1C(=O)Nc1ccccn1)c1ccc(S(=O)(=O)N2CCCCC2)cc1, which MIC [3] is on record?
A: 29.6 µg/mL (≈ 62.9 µM)

Q: Which MIC [3] does the source give for CCOC(=O)NC(=O)c1ccsc1NC(=O)c1ccc(S(=O)(=O)Nc2cccc(F)c2)cc1 here?
A: 1.14 µg/mL (≈ 2.32 µM)

Q: Which MIC [8] does the source give for CO[C@H]1/C=C/O[C@@]2(C)Oc3c(C)c(O)c4c(O)c(c(/C=N/N5CCN(C)CC5)c(O)c4c3C2=O)NC(=O)/C(C)=C\C=C\[C@H](C)[C@H](O)[C@@H](C)[C@@H](O)[C@@H](C)[C@H](OC(C)=O)[C@@H]1C [RIFAMPIN] here?
A: 9.24 µg/mL (≈ 11.2 µM)

Q: And the Activity (J774.A1)?
A: 1.03 deltalog10CFU

Q: What about the MIC [9] of the same molecule?
A: > 10 µg/mL

Q: What about the MIC [3] of the same molecule?
A: 0.015 µg/mL (≈ 0.0182 µM)

Q: With COC(=O)NC(=O)c1ccsc1NC(=O)c1ccc(S(=O)(=O)NC2CCCCC2)cc1 as the molecule, how does the IC50 [1] read?
A: > 64 µg/mL

Q: What about the selectivity ratio [2] of the same molecule?
A: > 70

Q: And the MIC [3]?
A: 0.92 µg/mL (≈ 1.98 µM)

Q: With CCOC(=O)NC(=O)c1ccsc1NC(=O)c1ccc(S(=O)(=O)Nc2ccccn2)cc1 as the molecule, how does the MIC [3] read?
A: 1.55 µg/mL (≈ 3.27 µM)

Q: With CCOC(=O)NC(=O)c1ccsc1NC(=O)c1ccc(S(=O)(=O)Nc2ccccc2)cc1 as the molecule, how does the IC50 [1] read?
A: 14.5 µg/mL (≈ 30.6 µM)

Q: What about the selectivity ratio [2] of the same molecule?
A: 21

Q: And the MIC [3]?
A: 0.7 µg/mL (≈ 1.48 µM)

Q: With COC(=O)NC(=O)c1ccsc1NC(=O)c1ccc(S(=O)(=O)N2CCCCC2)cc1 as the molecule, how does the half-life at 1 µM [4] read?
A: 14 min

Q: And the remaining at 1 µM [5]?
A: 1%

Q: And the IC50 [1]?
A: 3.62 µg/mL (≈ 8.02 µM)

Q: What about the IC50 [6] of the same molecule?
A: 36.8 µg/mL (≈ 81.5 µM)

Q: What about the IC50 [7] of the same molecule?
A: 36.9 µg/mL (≈ 81.7 µM)

Q: And the MIC [8]?
A: 0.51 µg/mL (≈ 1.13 µM)

Q: And the IC50 [12]?
A: 0.221 µM

Q: And the MIC [9]?
A: 0.48 µg/mL (≈ 1.06 µM)

Q: What about the half-life at 1 µM [10] of the same molecule?
A: 4.6 min

Q: And the IC50 [13]?
A: 3.3 µM

Q: What about the remaining at 1 µM [11] of the same molecule?
A: 22.7%

Q: What about the selectivity ratio [2] of the same molecule?
A: 15

Q: And the MIC [3]?
A: 0.24 µg/mL (≈ 0.532 µM)

— ChEMBL document CHEMBL5154717, “Identification of thiophene-benzenesulfonamide derivatives for the treatment of multidrug-resistant tuberculosis” (Eur J Med Chem, 2022)
